Experimental data published in ChEMBL document CHEMBL1133548, “Semisynthesis of antitumoral acetogenins: SAR of functionalized alkyl-chain bis-tetrahydrofuranic acetogenins, specific inhibitors of mitochondrial complex I” (J Med Chem, 2000).

What was measured:
[1] = Inhibition of NADH decylubiquinone (DB) oxidoreductase activity.; parameters: species or system Bos taurus
How it was run: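 Beef heart submitochondrial particles from sonicated frozen-thawed mitochondria, NADH-activated (300 µM) at 0.5 mg·mL⁻¹. Assay at 22 °C in 50 mM K phosphate pH 7.4, 1 mM EDTA, 0.28 nM complex I, with 75 µM NADH, 30 µM decylubiquinone, 2 µM antimycin and 2 mM KCN. Inhibitor titrated as ethanolic additions (5 min on ice each). NADH loss read at 340 nm; IC50 taken at 50% inhibition.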

[2] = target: Mitochondrial complex I; NADH oxidoreductase (Bos taurus, UniProt P25708+P52505); assay: Inhibition of NADH oxidase activity.; format: protein-complex assay
How it was run: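 Beef-heart submitochondrial particles (sonicated frozen-thawed mitochondria), preactivated with 300 µM NADH, assayed at 22 °C in 50 mM potassium phosphate pH 7.4, 1 mM EDTA (0.28 nM complex I). Aerobic oxidation of 75 µM NADH with no added quinone, followed at 340 nm. Ethanolic compound added cumulatively, 5 min on ice per step, ethanol ≤2%. IC50 is the final concentration giving 50% inhibition.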

[3] = target: Mitochondrial complex I; NADH oxidoreductase (Bos taurus) (UniProt P25708+P52505); assay: Relative potency of inhibition of NADH oxidase (IC50); 4-dehydroxy-4-hydroxylimonorolliniastatin-1 as standard; format: protein-complex assay
How it was run: (§1)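 Derived value: the compound's NADH oxidase IC50 expressed relative to that of the reference acetogenin. The oxidase assay used NADH-activated beef heart submitochondrial particles (0.28 nM complex I) oxidising 75 µM NADH aerobically without added quinone, at 22 °C and pH 7.4. Inhibitor was added stepwise with 5 min incubations on ice, and NADH decrease was followed at 340 nm.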

[4] = Ratio of IC50 of DB to that of NADH oxidase
How it was run: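 Ratio of two IC50 values measured on NADH-activated beef heart submitochondrial particles (0.28 nM complex I, 22 °C, pH 7.4 phosphate/EDTA). The numerator IC50 comes from NADH:decylubiquinone oxidoreductase (75 µM NADH, 30 µM DB, plus antimycin and cyanide). The denominator IC50 comes from aerobic NADH oxidase (75 µM NADH, no added quinone). Both activities were read at 340 nm.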

[5] = Percent of relative potency by NADH oxidase assay; how it was run: as §1

Mitochondrial complex I; NADH oxidoreductase, sequence (P25708 21-464 limits assumed, other chains not shown): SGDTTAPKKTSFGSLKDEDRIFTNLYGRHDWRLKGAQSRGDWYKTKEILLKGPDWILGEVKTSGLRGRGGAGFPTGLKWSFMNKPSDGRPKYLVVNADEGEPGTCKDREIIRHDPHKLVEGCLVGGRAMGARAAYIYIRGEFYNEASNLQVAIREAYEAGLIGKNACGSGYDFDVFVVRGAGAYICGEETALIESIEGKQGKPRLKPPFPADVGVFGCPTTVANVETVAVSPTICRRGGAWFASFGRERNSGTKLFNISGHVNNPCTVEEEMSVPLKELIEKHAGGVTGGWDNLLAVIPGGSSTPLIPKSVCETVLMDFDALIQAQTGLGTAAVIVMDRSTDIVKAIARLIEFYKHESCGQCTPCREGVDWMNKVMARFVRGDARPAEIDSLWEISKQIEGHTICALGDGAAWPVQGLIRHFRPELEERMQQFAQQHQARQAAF

Row | SMILES | IC50 [1] [nM] | IC50 [2] [nM] | Relative potency [3] | Ratio [4] | Relative potency [5]
1 | CCCCCCCCCC[C@H](O)[C@H]1CC[C@H]([C@H]2CC[C@H]([C@H](O)CCCCC(=O)CCCCCCCC3=C[C@H](C)OC3=O)O2)O1 [GUANACONE] | 2.1 | 1.52 | 6.1 | 1.4 | –
2 | CCCCCCCCCC[C@@H](O)[C@@H]1CC[C@@H]([C@@H]2CC[C@@H]([C@H](O)CCCCCCCCCC(O)CC3=CC(C)OC3=O)O2)O1 (stereo partly specified) [BULLATACIN] | 0.61 | 0.51 | 2 | 1.2 | 49
3 | CCCCCCCCCC[C@H](O)[C@H]1CC[C@H]([C@H]2CC[C@H]([C@H](O)CCCC/C(CCCCCCCC3=C[C@H](C)OC3=O)=N\O)O2)O1 | 0.67 | 0.34 | 1.4 | 2 | 73.5
4 | CCCCCC[C@@H](CCC[C@H](OC(C)=O)[C@H]1CC[C@H]([C@H]2CC[C@H]([C@@H](CCCCCCCCCCCCC3=C[C@H](C)OC3=O)OC(C)=O)O2)O1)OC(C)=O | 2940 | 5 | 20 | 587 | –
5 | CCCCCCCCCCC(=O)[C@H]1CC[C@H]([C@H]2CC[C@H](C(=O)CCCCC(=O)CCCCCCCC3=C[C@H](C)OC3=O)O2)O1 | 2.5 | 1.65 | 6.6 | 1.5 | –
6 | CCCCCC[C@H](O)CCC[C@H](O)[C@H]1CC[C@H]([C@H]2CC[C@H]([C@H](O)CCCCCCCCCCCCC3=C[C@H](C)OC3=O)O2)O1 [SQUAMOCIN] | 0.77 | 0.59 | 2.4 | 1.3 | 42.3
7 | CCCCC[C@H](O)CCCC[C@H](O)[C@H]1CC[C@H]([C@H]2CC[C@H]([C@H](O)CCCCCCCCCCCCC3=C[C@H](C)OC3=O)O2)O1 [MOTRILIN] | 0.81 | 0.41 | 1.6 | 2 | 61
8 | CCCCCCCCCC[C@H](O)[C@H]1CC[C@@H]([C@@H]2CC[C@H]([C@H](O)CCCCCCCC[C@@H](O)CC3=C[C@H](C)OC3=O)O2)O1 | 0.83 | 0.33 | 1.3 | 2.5 | 75.8
9 | CCCCCC(CCCC[C@H](OC(C)=O)[C@H]1CC[C@H]([C@H]2CC[C@H]([C@@H](CCCCCCCCCCCCC3=C[C@H](C)OC3=O)OC(C)=O)O2)O1)OC(C)=O (stereo partly specified) | 248 | 2.1 | 8.4 | 118 | –
10 | CCCCCC(CCCC[C@H](OS(C)(=O)=O)[C@H]1CC[C@H]([C@H]2CC[C@H]([C@@H](CCCCCCCCCCCCC3=C[C@H](C)OC3=O)OS(C)(=O)=O)O2)O1)OS(C)(=O)=O (stereo partly specified) | 64 | 2.9 | 12 | 22 | –
11 | CCCCCC[C@@H](CCC[C@H](OS(C)(=O)=O)[C@H]1CC[C@H]([C@H]2CC[C@H]([C@@H](CCCCCCCCCCCCC3=C[C@H](C)OC3=O)OS(C)(=O)=O)O2)O1)OS(C)(=O)=O | 2040 | 14.1 | 56 | 144 | –
12 | CCCCCCCCCC[C@H](OS(C)(=O)=O)[C@H]1CC[C@@H]([C@@H]2CC[C@H]([C@@H](CCCCCCCCCC[C@H](CC3=C[C@H](C)OC3=O)OS(C)(=O)=O)OS(C)(=O)=O)O2)O1 | 438 | 1.68 | – | 260 | 6.7
13 | CCCCCCCCCCC(=O)[C@H]1CC[C@@H]([C@@H]2CC[C@H]([C@H](O)CCCCCCCCCCC(=O)CC3=C[C@H](C)OC3=O)O2)O1 | 0.6 | 0.34 | 1.4 | 1.8 | 73.5
14 | CCCCCCCCCC[C@H](OC(C)=O)[C@H]1CC[C@@H]([C@@H]2CC[C@H]([C@@H](CCCCCCCCCC[C@H](CC3=C[C@H](C)OC3=O)OC(C)=O)OC(C)=O)O2)O1 | 1890 | 1.46 | 5.8 | 1300 | –
15 | CCCCCCCCCC[C@H](O)[C@H]1CC[C@@H]([C@@H]2CC[C@H]([C@H](O)CCCCCCCCCC[C@@H](O)CC3=C[C@H](C)OC3=O)O2)O1 [rolliniastatin-1] | 0.74 | 0.6 | 2.4 | 1.2 | 41.7
16 | CCCCCCCCCC[C@H](O)[C@H]1CC[C@H]([C@H]2CC[C@H]([C@H](O)CCCCC(O)CCCCCCCC3=C[C@H](C)OC3=O)O2)O1 (stereo partly specified) | 1.9 | 0.95 | 3.8 | 2 | 26.3
17 | CCCCCC/C(CCC[C@H](O)[C@H]1CC[C@H]([C@H]2CC[C@H]([C@H](O)CCCCCCCCCCCCC3=C[C@H](C)OC3=O)O2)O1)=N\O | 0.9 | 0.74 | 3 | 1.2 | 33.8
18 | CCCCCCCCCC[C@H](O)[C@H]1CC[C@@H]([C@@H]2CC[C@H]([C@H](O)CCCCCCCCCC/C(CC3=C[C@H](C)OC3=O)=N\O)O2)O1 | 0.29 | 0.25 | 1 | 1.1 | 100
19 | CCCCCCC(=O)CCC[C@H](O)[C@H]1CC[C@H]([C@H]2CC[C@H]([C@H](O)CCCCCCCCCCCCC3=C[C@H](C)OC3=O)O2)O1 | 1.3 | 0.65 | 2.6 | 1.9 | 38.5
20 | CCCCCCCCCC[C@H](O)[C@H]1CC[C@@H]([C@@H]2CC[C@H]([C@H](O)CCCCCCCCCCC(=O)CC3=C[C@H](C)OC3=O)O2)O1 | 0.45 | 0.42 | 1.7 | 1.1 | 59.5
21 | CCCCCCCCCC[C@H](O)[C@H]1CC[C@H]([C@H]2CC[C@H]([C@H](O)CCCCCCCCCCCCC3=C[C@H](C)OC3=O)O2)O1 [BULLANIN] | 0.44 | 0.32 | 1.3 | 1.4 | 78.1
22 | CCCCCCCCCC/C(=N\O)[C@H]1CC[C@@H]([C@@H]2CC[C@H]([C@H](O)CCCCCCCCCC/C(CC3=C[C@H](C)OC3=O)=N\O)O2)O1 | 0.39 | 0.34 | 1.4 | 1.1 | 73.5
23 | CCCCCC[C@H](CCC[C@@H](N=[N+]=[N-])[C@H]1CC[C@H]([C@H]2CC[C@H]([C@H](CCCCCCCCCCCCC3=C[C@H](C)OC3=O)N=[N+]=[N-])O2)O1)N=[N+]=[N-] | 315 | 18 | 72 | 17 | –
